# This is a sample that favours compounds with a hit; in the whole collection about 2.2% have one here.
# PKD1 inh – PKD1 (human) kinase inhibition; Q15139; PKD1 kinase fluorescence polarization assay; inhibition, % (concentration not given with the values); 200,000 compounds, 0.056% hits; AID 797; in the data active means inhibition above about 50%
# Target sequence (Q15139 whole entry, looked up): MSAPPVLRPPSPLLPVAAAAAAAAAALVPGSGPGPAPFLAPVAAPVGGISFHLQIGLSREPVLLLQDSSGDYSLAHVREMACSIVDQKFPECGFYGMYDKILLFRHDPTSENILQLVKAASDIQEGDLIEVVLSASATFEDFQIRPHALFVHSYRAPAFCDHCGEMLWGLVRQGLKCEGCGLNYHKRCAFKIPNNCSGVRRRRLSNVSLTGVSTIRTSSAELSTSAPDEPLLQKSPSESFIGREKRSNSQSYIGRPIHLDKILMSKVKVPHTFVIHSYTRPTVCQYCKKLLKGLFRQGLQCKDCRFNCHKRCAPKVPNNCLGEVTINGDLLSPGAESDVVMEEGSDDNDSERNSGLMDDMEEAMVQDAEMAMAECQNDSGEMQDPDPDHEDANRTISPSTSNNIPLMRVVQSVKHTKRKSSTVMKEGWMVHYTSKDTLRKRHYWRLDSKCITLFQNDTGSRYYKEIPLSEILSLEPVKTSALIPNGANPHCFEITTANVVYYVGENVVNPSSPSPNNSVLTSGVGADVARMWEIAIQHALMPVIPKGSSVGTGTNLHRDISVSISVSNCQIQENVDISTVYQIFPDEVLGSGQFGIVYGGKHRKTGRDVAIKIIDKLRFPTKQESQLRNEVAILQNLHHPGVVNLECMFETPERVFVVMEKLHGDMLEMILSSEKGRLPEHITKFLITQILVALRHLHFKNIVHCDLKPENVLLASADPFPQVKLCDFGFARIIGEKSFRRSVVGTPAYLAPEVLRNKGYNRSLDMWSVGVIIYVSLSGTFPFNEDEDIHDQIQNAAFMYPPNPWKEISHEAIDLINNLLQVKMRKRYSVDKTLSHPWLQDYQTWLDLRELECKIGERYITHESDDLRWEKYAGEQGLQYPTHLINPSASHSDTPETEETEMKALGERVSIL
# FLuc inh counter – inhibits firefly luciferase, flagging false hits in luciferase inhibition screens; P08659; ATPLite firefly luciferase biochemical luminescence, 10 min; inhibition, % at 10 µM; 200,000 compounds, 1.5% hits; AID 1006;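 active means inhibition above about 50% when tested at 10 µM, limit read from the data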
# Wee1 degr inh – inhibitors of human Wee1 degradation. reporter increase, % at 5 µM. 220,000 compounds, 1.2% hits. HeLa Luc-Wee1K328M stability, luciferase luminescence; 100% = proteasome inhibitor MG132 effect. P30291. AID 1321;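 active means activation above the mean of all tested compounds plus 3 SD, set per screening run, cut at about 8.8% in these data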;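 further: cells exposed to compound for 20 h before luminescence read; 0% = DMSO alone and 100% = MG132 at 30 µM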
# PPC-1+TRAIL kill – PPC-1 cancer cell killing with TRAIL present | 220,000 compounds, 0.41% hits | cell killing (% activity), % at 4 µM or 5 µM | PPC-1 cells + TRAIL, ATPLite viability luminescence;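 active means cell killing above 50% in the first pass at 4 µM, then a duplicate retest at 5 µM averaging 50% or more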;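 further: plate controls were cells with TRAIL plus DMSO for no effect and medium-only wells lacking cells for full effect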
# FLuc act counter – firefly luciferase counter-screen for stimulation assays. P08659. ATPlite luciferase biochemical, luminescence, 10 min; 0 = ATP-free wells, 1 = DMSO control. activation factor at 10 µM. 200,000 tested, under 10 active. AID 1027;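 active means luciferase activation factor, scaled between plate controls, of at least 2 with compound at 10 µM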
#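 assay system = Luciferase/luciferin detection reagent, cell-free biochemical luciferase assay | also added = ATP substrate | times = 10 min post-reagent at room temperature | measured by = luminescence from luciferase reaction | measure = luciferase activation, seen as luminescence increase over controls | benchmarks = low control with PBS replacing ATP, high control enzyme plus ATP without compound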
# TRAIL sens C8 – caspase-8 TRAIL sensitization | inhibition (viability loss, TRAIL sensitization), % at 10 µM | NB7+C8 cells + TRAIL, ATPlite viability luminescence | 360,000 compounds, 1% hits;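 active means compounds causing at least 50% loss of cell viability in the single-dose screen, relative to plate controls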
# * = called active by the depositor; nt = no result given; ! = a repeat was not active.
SMILES,PKD1 inh,FLuc inh counter,Wee1 degr inh,PPC-1+TRAIL kill,FLuc act counter,TRAIL sens C8
COC(=O)c1c(NC(=O)c2ccccc2)sc2c1CC(C)(C)OC2,1,-4,9.4*,2,1,14
Cc1oc2ccc(O)cc2c1C(=O)c1ccc(Br)cc1,nt,nt,nt,nt,nt,-4
C[C@H](CO)N1C[C@H](C)[C@@H](CN(C)S(=O)(=O)c2ccc(F)cc2)Oc2c(NC(=O)c3ccncc3)cccc2C1=O,nt,nt,nt,nt,nt,-5
COc1cc2nc(N3CCN(c4cc(C)ccc4C)CC3)nc(N)c2cc1OC,nt,nt,nt,nt,nt,57*
CCOc1ccccc1C=C1SC(=S)N(CC)C1=O,nt,nt,nt,nt,nt,73*
CCOC(=O)/C(N=Nc1c(C)n(C)n(-c2ccccc2)c1=O)=C(\C)O,2,-5,8.9*,23,1,-3
Cc1nn(-c2ccccn2)c2c1-c1nc(N)ncc1CC2,-1,61*,0,22,0.4,25
C/C(N)=C(/C#N)C(=O)CN1C(=O)NC(Cc2c[nH]c3ccccc23)C1=O (configuration not stated),nt,nt,nt,nt,nt,-11
Cc1nc2cc(Nc3ccncc3)ccc2s1,-8,-3,-2,0,1,-16
O=C(COC(=O)c1ccccc1NC(=O)C1CC1)c1ccc2c(c1)OCCO2,-6,72*,-3,11,0.3,nt
COc1cccc(NC(=O)CSc2nc3c(oc4ccccc43)c(=O)[nH]2)c1,-7,60*,-2,38,0.4,21
Cc1ccc(N=Cc2c(O)c3ccccc3oc2=O)cc1F,nt,nt,nt,nt,nt,6
COc1ccccc1-c1ncn(Cc2cccc(-c3ccccc3)c2)c1-c1ccco1,nt,nt,nt,nt,nt,1
CC(=O)NC1C(=O)N=C(SCC(=O)Nc2cccc(Cl)c2)NC1=O (configuration not stated),-2,-2,1,-6,1,13
COC(=O)C1=C(CS(=O)(=O)c2ccccc2)NC(=O)NC1c1ccc(OC)c(OC)c1 (configuration not stated),nt,nt,nt,nt,nt,1
CCOC(=O)N1CCC(NC(=O)CS(=O)Cc2nc(-c3ccc(Cl)cc3)oc2C)CC1 (configuration not stated),nt,nt,nt,nt,nt,-26
Cc1cccc(CCNC(=O)CCCOc2cc(=O)n(C)c3ccccc23)c1,-8,-1,0,18,1,-9
CCN1CCN(Cc2ccc(NC(=O)c3cc(NC(=O)c4cncc(-c5ccc(C#N)cc5)c4)cc(OC)c3)cc2C(F)(F)F)CC1,nt,nt,nt,0,nt,94*!
CCc1ccccc1N(CC)C(=O)CCc1nc(-c2ccc(C)cc2)no1,0,4,-1,11,1,7
CCN(CC)S(=O)(=O)c1ccc(N2C(=O)Nc3ccccc3N2O)cc1,2,-3,1,-23,1,-1
N#Cc1nc(Nc2cccc(Cl)c2)c2ncn(C3CCCC3)c2n1,nt,nt,nt,nt,nt,52*
FC(F)(F)c1cccc(-c2nc3nc(Cl)c(Cl)nc3[nH]2)c1,nt,nt,-1,29,nt,53*
Nc1cc2sc(-c3ccc(C(=O)O)cc3)nc2cc1Cl,11,76*,-3,51*,0.2,57*
COc1ccc(C2C(C(=O)N3CCC(C)CC3)c3ccccc3C(=O)N2C)cc1 (configuration not stated),-4,-6,2,3,1.1,54*
Cc1nc(NCC2CCCO2)nc2c1C(=O)CC(C)(C)C2 (configuration not stated),-2,-1,1,36,1,7
SMILES,PKD1 inh,FLuc inh counter,Wee1 degr inh,PPC-1+TRAIL kill,FLuc act counter,TRAIL sens C8
Cc1ccc2nc(-c3ccc(O)c(O)c3)cn2c1,nt,nt,nt,nt,nt,76*
N#C/C(=C/c1cccs1)c1nc2ccccc2[nH]1,-5,3,7,37,1,27
N#C/C(=N\Nc1cccc(F)c1)C(=N)N1CCCCCC1,0,62*,8,30,0.4,26
COc1ccc(C(=O)NOCc2ccccc2)cc1,nt,nt,nt,nt,nt,56*
O=C(N=Nc1c(O)[nH]c2ccc(Br)cc12)c1ccco1,nt,nt,nt,nt,nt,11
Cc1cc(C)c(OCC(=O)OCC(=O)NCCC2=CCCCC2)c(C)c1,nt,nt,nt,nt,nt,-6
COc1ccc(NC(=O)c2onc(C)c2Cl)cc1OC,-2,12,0,9,0.9,23
Cc1ccc(/C=N/N=C/c2ccc(C)s2)s1,-2,74*,5,25,0.3,40
COc1ccc(-c2cc3ccccc3[nH]2)cc1,nt,nt,5,-20,nt,24
O=C(CCCc1ccccc1)N1CCc2ccccc21,4,52*,9.8*,34,0.5,25
O=C1C(=Cc2cccs2)C(=O)c2ccccc21,-2,53*,3,-1,0.5,1
Fc1ccc(-n2nnc(-c3nccs3)n2)cc1,-9,76*,7,30,0.2,26
CCN1CCN(Cc2ccc(NC(=O)c3cc(NC(=O)c4cnnc5ccccc45)cc(OC)c3)cc2C(F)(F)F)CC1,nt,nt,nt,26,nt,56*!
O=C(Cc1sc(Nc2ccccc2)nc1-c1ccccc1)NCc1ccccn1,2,2,9.1*,8,1,4
COc1ccc2nc(NC(=O)c3ccco3)sc2c1,nt,nt,nt,nt,nt,67*
COc1ccc(C2CC(c3cccs3)=NN2C(=O)c2ccccc2)cc1OC (configuration not stated),nt,nt,nt,nt,nt,2
Cc1csc(C(C#N)C(=O)c2cc3ccccc3o2)n1 (configuration not stated),0,88*,3,34,0.1,59*
O=C(Nc1nc2ccc(Cl)cc2s1)c1ccco1,-3,63*,2,8,0.4,40
Nc1ccccc1-c1nc2ccccc2s1,6,15,1,-10,0.9,-24
C/C(=N\Nc1ccc(Cl)cc1)c1ccccn1,-1,-3,1,9,1,3
Nc1ccc2oc(-c3cccc(Br)c3)nc2c1,-3,25,0,20,0.8,20
Cc1cccc(C(=O)N2CCN(Cc3ccc4c(c3)OCO4)CC2)c1,-9,-7,9.3*,6,1.1,1
COc1ccc(OCCn2nnc(-c3ccc(Cl)cc3)n2)cc1,-4,-2,16*,14,1,-2
COc1ccc(C)cc1NC(=O)CN(Cc1nnc(-c2ccc(Cl)cc2)o1)C1CCCC1,-3,-4,-3,25,1,85*
COc1cc(C(=O)OCC(=O)c2cc(C)n(CC3CCCO3)c2C)cc(OC)c1C (configuration not stated),nt,nt,nt,nt,nt,7
CC1CCCN(C(=O)COC(=O)CNC(=O)c2sc3ccccc3c2Cl)C1 (configuration not stated),nt,nt,nt,nt,nt,-5

# Compound activity: PubChem, several laboratories
